In ChEMBL document CHEMBL1138515, “Synthesis and biological characterization of B-ring amino analogues of potent benzothiadiazine hepatitis C virus polymerase inhibitors” (J Med Chem, 2009):
pEC50, pIC50: −log10 of the molar value.

Experiments:
[1] = Inhibition of HCV1a H77 NS5B assessed as [3H]UTP incorporation into RNA by scintillation counting; set-up: species or system Hepatitis C virus (isolate H77)
Method in brief: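 Two-fold serial inhibitor dilutions were preincubated for 15 min at room temperature with NS5B (genotype 1a H77 or genotype 1b BK, 20-50 nM) in 20 mM Tris-Cl pH 7.4, 2 mM MnCl₂, 1 mM DTT, 1 mM EDTA and 60-125 µM GTP. Reactions were started with 20 µM CTP, 20 µM ATP, 1 µM ³H-UTP, 5 nM template RNA and RNase inhibitor, then run 2-4 h at room temperature.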

[2] = system: Hepatitis C virus; assay: Antiviral activity against HCV1a H77 assessed as inhibition of viral replication by cell-based replicon assay; format: functional, organism-based, Hepacivirus hominis; settings: genotype 1a H77
Method in brief: (§1)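 Stable luciferase-reporter subgenomic replicon Huh-7 lines (1a H77; 1b Con1) were seeded at 5000 cells/well in DMEM with 5% FBS. The next day an eight-point half-log dilution series was added from DMSO stocks. After 3 days the cells were lysed, luciferin was added and luminescence was read. EC₅₀ came from percent inhibition of replication at each concentration.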

[3] = Oral bioavailability in Sprague-Dawley rat at 5 mg/kg; format: ADME, organism-based; settings: in vivo
Method in brief: (§2)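 Overnight-fasted Sprague-Dawley rats (n = 3) received a single 5 mg/kg iv or oral dose in DMSO/PEG400 (1:9, v/v). Mean concentrations were fitted multiexponentially. AUC₀₋ₜ was calculated by linear trapezoidal rule and extrapolated to infinity using Cₜ divided by the terminal rate constant.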

[4] = Clearance in Sprague-Dawley rat at 5 mg/kg, iv; format: ADME, organism-based; set-up: dose 5 mg/kg, route intravenous; settings: in vivo; method in brief: as §2
[5] = Half life in Sprague-Dawley rat at 5 mg/kg, iv; format: ADME, organism-based; set-up: dose 5 mg/kg, route intravenous; settings: in vivo; method in brief: as §2
[6] = AUC (0 to infinity) in Sprague-Dawley rat at 5 mg/kg, po; format: ADME, organism-based; set-up: time infinity, dose 5 mg/kg, route oral; settings: plasma; method in brief: as §2
[7] = Cmax in Sprague-Dawley rat at 5 mg/kg, po; format: ADME, organism-based; set-up: dose 5 mg/kg, route oral; settings: in vivo; method in brief: as §2
[8] = target: Genome polyprotein (Hepatitis C virus genotype 1b (isolate Con1) (HCV), UniProt Q9WMX2); assay: Inhibition of HCV1b Con1 NS5B assessed as [3H]UTP incorporation into RNA by scintillation counting
[9] = system: Hepatitis C virus; assay: Antiviral activity against HCV1a H77 infected in human Huh7 cells assessed as inhibition viral subgenomic replication; format: functional, organism-based, Hepacivirus hominis; settings: genotype 1a H77, Huh-7; method in brief: as §1
[10] = system: Hepatitis C virus; assay: Antiviral activity against HCV1b Con1 infected in human Huh7 cells assessed as inhibition viral subgenomic replication; format: functional, organism-based, Hepacivirus hominis; settings: isolate Con1, Huh-7; method in brief: as §1
[11] = system: Hepatitis C virus; assay: Antiviral activity against HCV1b Con1 infected in human Huh7 cells assessed as inhibition viral subgenomic replication […]; format: functional, organism-based, Hepacivirus hominis; settings: isolate Con1, Huh-7
[12] = Drug level in Sprague-Dawley rat liver at 5 mg/kg, po after 1 hr; format: ADME, organism-based; set-up: dose 5 mg/kg, route oral; settings: read-out: Drug uptake
Method in brief: (§3)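 Sprague-Dawley rats were given 5 mg/kg orally in DMSO/PEG400 (1:9, v/v). Separate animals were sampled for liver and plasma at 1, 6 and 12 h. Drug in liver (µg/g) and in plasma was measured by LC-MS, and liver/plasma ratios were taken at each time.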

[13] = Drug level in Sprague-Dawley rat liver at 5 mg/kg, po after 6 hrs; format: ADME, organism-based; set-up: dose 5 mg/kg, route oral; settings: read-out: Drug uptake; method in brief: as §3
[14] = Drug level in Sprague-Dawley rat liver at 5 mg/kg, po after 12 hrs; format: ADME, organism-based; set-up: dose 5 mg/kg, route oral; settings: read-out: Drug uptake; method in brief: as §3
[15] = Ratio of drug level in liver to plasma of Sprague-Dawley rat at 5 mg/kg, po after 1 hr; format: ADME, organism-based; set-up: dose 5 mg/kg, route oral; settings: liver and plasma; method in brief: as §3
[16] = Ratio of drug level in liver to plasma of Sprague-Dawley rat at 5 mg/kg, po after 6 hrs; format: ADME, organism-based; set-up: dose 5 mg/kg, route oral; settings: liver and plasma; method in brief: as §3
[17] = Ratio of drug level in liver to plasma of Sprague-Dawley rat at 5 mg/kg, po after 12 hrs; format: ADME, organism-based; set-up: dose 5 mg/kg, route oral; settings: liver and plasma; method in brief: as §3

Sequence of Genome polyprotein (Q9WMX2 2420-3010 limits assumed): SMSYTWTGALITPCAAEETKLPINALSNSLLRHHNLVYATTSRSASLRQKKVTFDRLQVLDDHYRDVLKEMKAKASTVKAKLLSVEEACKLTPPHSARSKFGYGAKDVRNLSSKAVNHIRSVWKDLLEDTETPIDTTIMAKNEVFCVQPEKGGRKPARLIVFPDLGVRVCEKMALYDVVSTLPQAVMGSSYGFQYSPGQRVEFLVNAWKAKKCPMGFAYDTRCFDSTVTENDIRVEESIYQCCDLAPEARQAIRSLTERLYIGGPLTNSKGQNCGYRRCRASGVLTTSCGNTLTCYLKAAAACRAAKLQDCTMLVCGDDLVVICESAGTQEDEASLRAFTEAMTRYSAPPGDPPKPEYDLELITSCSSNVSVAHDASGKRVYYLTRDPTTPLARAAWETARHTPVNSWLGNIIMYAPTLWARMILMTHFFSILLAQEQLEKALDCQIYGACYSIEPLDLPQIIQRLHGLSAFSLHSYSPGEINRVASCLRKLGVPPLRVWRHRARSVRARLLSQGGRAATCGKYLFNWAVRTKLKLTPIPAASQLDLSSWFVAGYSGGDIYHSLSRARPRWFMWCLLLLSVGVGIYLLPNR

| SMILES | pIC50 [1] | pEC50 [2] | other results |
| --- | --- | --- | --- |
| COc1cccc(CNC2(CCC(C)(C)C)C(=O)C(C3=NS(=O)(=O)c4cc(NS(C)(=O)=O)ccc4N3)=C(O)c3ccccc32)c1 (stereo unspecified) | 7.89 | 7.70 | – |
| CC(C)CCC1(NC(=O)c2ccccc2)C(=O)C(C2=NS(=O)(=O)c3cc(NS(C)(=O)=O)ccc3N2)=C(O)c2ccccc21 (stereo unspecified) | 6.97 | – | – |
| CC(C)(C)CCC1(NC(=O)c2ccccc2)C(=O)C(C2=NS(=O)(=O)c3cc(NS(C)(=O)=O)ccc3N2)=C(O)c2ccccc21 (stereo unspecified) | 6.82 | – | – |
| Cn1ccnc1CNC1(CCC(C)(C)C)C(=O)C(C2=NS(=O)(=O)c3cc(NS(C)(=O)=O)ccc3N2)=C(O)c2ccccc21 (stereo unspecified) | 8.05 | 7.54 | – |
| COc1ccc(CNC2(CCC(C)(C)C)C(=O)C(C3=NS(=O)(=O)c4cc(NS(C)(=O)=O)ccc4N3)=C(O)c3ccccc32)cc1 (stereo unspecified) | 7.89 | 7.89 | – |
| CC(C)CC[C@@]1(NCc2ccccc2)C(=O)C(C2=NS(=O)(=O)c3cc(NS(C)(=O)=O)ccc3N2)=C(O)c2ccccc21 | 8.00 | 7.80 | bioavailability [3]: 13.3%; clearance [4]: 19.3 mL/min/kg; half-life [5]: 1.7 h; AUC(0-inf) [6]: 600 ng·h/mL; Cmax [7]: 80 ng/mL; pIC50 [8]: 7.80; pEC50 [9]: 7.17; pEC50 [10]: 7.82; pEC50 [11]: 6.56; concentration at 1 h [12]: 3590 ng/g; concentration at 6 h [13]: 2350 ng/g; concentration at 12 h [14]: 880 ng/g; Kp at 1 h [15]: 12; Kp at 6 h [16]: 6; Kp at 12 h [17]: 3 |
| Cc1cc(C)c(CNC2(CCC(C)(C)C)C(=O)C(C3=NS(=O)(=O)c4cc(NS(C)(=O)=O)ccc4N3)=C(O)c3ccccc32)c(C)c1 (stereo unspecified) | 7.48 | 7.22 | – |
| CC(C)(C)CCC1(NCc2ccc(-c3ccccc3)cc2)C(=O)C(C2=NS(=O)(=O)c3cc(NS(C)(=O)=O)ccc3N2)=C(O)c2ccccc21 (stereo unspecified) | 7.57 | – | – |
| Cc1cc(CNC2(CCC(C)(C)C)C(=O)C(C3=NS(=O)(=O)c4cc(NS(C)(=O)=O)ccc4N3)=C(O)c3ccccc32)n(C)n1 (stereo unspecified) | 8.30 | 7.82 | – |
| CC(C)(C)CCC1(NCc2ccc(OCc3ccccc3)cc2)C(=O)C(C2=NS(=O)(=O)c3cc(NS(C)(=O)=O)ccc3N2)=C(O)c2ccccc21 (stereo unspecified) | 7.57 | 6.93 | – |
| CC(C)CC[C@@]1(NS(C)(=O)=O)C(=O)C(C2=NS(=O)(=O)c3cc(NS(C)(=O)=O)ccc3N2)=C(O)c2ccccc21 | 8.15 | 7.25 | bioavailability [3]: 0%; clearance [4]: 71.7 mL/min/kg; half-life [5]: 0.2 h |
| COC(=O)NC1(CCC(C)C)C(=O)C(C2=NS(=O)(=O)c3cc(NS(C)(=O)=O)ccc3N2)=C(O)c2ccccc21 (stereo unspecified) | 7.60 | 6.68 | – |

Second part, led by results:

| pIC50 [1] | pEC50 [2] | SMILES | other results |
| --- | --- | --- | --- |
| 7.72 | 7.89 | CC(C)(C)CCC1(NCc2csc3ccccc23)C(=O)C(C2=NS(=O)(=O)c3cc(NS(C)(=O)=O)ccc3N2)=C(O)c2ccccc21 (stereo unspecified) | – |
| 7.77 | 8.10 | CC(C)(C)CCC1(NCc2ccccc2N)C(=O)C(C2=NS(=O)(=O)c3cc(NS(C)(=O)=O)ccc3N2)=C(O)c2ccccc21 (stereo unspecified) | bioavailability [3]: 8.9%; clearance [4]: 20 mL/min/kg; half-life [5]: 2.2 h; AUC(0-inf) [6]: 410 ng·h/mL; Cmax [7]: 80 ng/mL |
| 7.62 | 7.68 | Cc1cccc(C)c1CNC1(CCC(C)(C)C)C(=O)C(C2=NS(=O)(=O)c3cc(NS(C)(=O)=O)ccc3N2)=C(O)c2ccccc21 (stereo unspecified) | bioavailability [3]: 53.7%; clearance [4]: 13 mL/min/kg; half-life [5]: 5 h; AUC(0-inf) [6]: 3500 ng·h/mL; Cmax [7]: 460 ng/mL |
| 7.70 | 7.89 | CC(C)(C)CCC1(NCc2ccc(O)cc2)C(=O)C(C2=NS(=O)(=O)c3cc(NS(C)(=O)=O)ccc3N2)=C(O)c2ccccc21 (stereo unspecified) | – |
| 7.82 | 7.89 | Cc1cccc(CNC2(CCC(C)(C)C)C(=O)C(C3=NS(=O)(=O)c4cc(NS(C)(=O)=O)ccc4N3)=C(O)c3ccccc32)n1 (stereo unspecified) | bioavailability [3]: 33.8%; clearance [4]: 28.3 mL/min/kg; half-life [5]: 1 h; AUC(0-inf) [6]: 1340 ng·h/mL; Cmax [7]: 150 ng/mL |
| 7.92 | 8.00 | CC(C)(C)CCC1(NCc2ccco2)C(=O)C(C2=NS(=O)(=O)c3cc(NS(C)(=O)=O)ccc3N2)=C(O)c2ccccc21 (stereo unspecified) | – |
